{"source": "ChEMBL document CHEMBL5696442", "about": "“Discovery of type II inhibitors of TGFβ-activated kinase 1 (TAK1) and mitogen-activated protein kinase kinase kinase kinase 2 (MAP4K2)” (J Med Chem, 2015)", "key": {"[1]": {"target": "DNA-PK/Ku70/Ku85 (Homo sapiens) (UniProt P78527+P12956+P13010)", "experiment": "Inhibition of DNAPK ATP labeling site harbouring KGGSWIQEINVAEK in human Huh-7 cell lysate at 1 uM by KiNativ Profiling analysis relative to control", "type": "subcellular"}, "[2]": {"target": "Serine/threonine-protein kinase 38 (Homo sapiens) (UniProt Q15208)", "experiment": "Inhibition of NDR1 Lys1 labeling site in human Huh-7 cell lysate at 1 uM by KiNativ Profiling analysis relative to control", "type": "subcellular"}, "[3]": {"target": "Serine/threonine-protein kinase N2 (Homo sapiens) (UniProt Q16513)", "experiment": "Inhibition of PKN2 Lys2 labeling site in human Huh-7 cell lysate at 1 uM by KiNativ Profiling analysis relative to control", "type": "subcellular"}, "[4]": {"target": "STE20-like serine/threonine-protein kinase (Homo sapiens) (UniProt Q9H2G2)", "sequence (Q9H2G2 whole entry, looked up)": "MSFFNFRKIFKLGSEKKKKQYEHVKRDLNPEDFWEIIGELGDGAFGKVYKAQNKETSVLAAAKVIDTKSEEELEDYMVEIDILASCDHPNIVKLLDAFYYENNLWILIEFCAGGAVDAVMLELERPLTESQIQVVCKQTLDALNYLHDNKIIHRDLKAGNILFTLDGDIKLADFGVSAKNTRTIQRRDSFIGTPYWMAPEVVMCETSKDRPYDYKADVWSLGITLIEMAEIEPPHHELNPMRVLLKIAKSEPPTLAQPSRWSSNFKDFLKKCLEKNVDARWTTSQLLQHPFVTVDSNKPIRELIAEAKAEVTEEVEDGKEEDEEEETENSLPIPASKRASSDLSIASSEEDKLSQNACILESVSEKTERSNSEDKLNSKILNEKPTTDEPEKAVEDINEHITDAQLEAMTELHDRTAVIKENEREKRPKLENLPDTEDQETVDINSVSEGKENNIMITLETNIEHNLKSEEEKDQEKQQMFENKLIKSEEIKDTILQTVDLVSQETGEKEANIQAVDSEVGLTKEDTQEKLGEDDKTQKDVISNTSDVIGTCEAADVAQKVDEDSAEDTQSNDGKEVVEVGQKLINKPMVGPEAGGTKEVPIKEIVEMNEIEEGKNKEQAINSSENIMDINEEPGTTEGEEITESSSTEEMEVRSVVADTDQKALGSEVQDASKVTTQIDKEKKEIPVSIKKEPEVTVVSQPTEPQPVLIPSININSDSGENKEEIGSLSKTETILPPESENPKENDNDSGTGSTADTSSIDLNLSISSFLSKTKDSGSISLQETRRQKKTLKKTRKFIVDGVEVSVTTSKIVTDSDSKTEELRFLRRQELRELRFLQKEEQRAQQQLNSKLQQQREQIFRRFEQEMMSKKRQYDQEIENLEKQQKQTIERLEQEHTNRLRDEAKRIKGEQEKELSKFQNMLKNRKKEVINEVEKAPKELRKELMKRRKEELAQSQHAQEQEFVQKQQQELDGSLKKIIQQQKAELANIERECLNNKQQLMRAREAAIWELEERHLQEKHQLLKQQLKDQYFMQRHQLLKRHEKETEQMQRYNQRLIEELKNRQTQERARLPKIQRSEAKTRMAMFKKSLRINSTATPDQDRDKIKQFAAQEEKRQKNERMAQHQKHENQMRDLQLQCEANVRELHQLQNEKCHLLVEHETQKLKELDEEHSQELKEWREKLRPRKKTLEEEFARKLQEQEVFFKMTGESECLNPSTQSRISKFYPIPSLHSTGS", "experiment": "Inhibition of SLK Lys1 labeling site in human Huh-7 cell lysate at 1 uM by KiNativ Profiling analysis relative to control", "type": "subcellular"}, "[5]": {"tested_on": "Epidermal growth factor receptor (Homo sapiens), P00533 [UNDEFINED MUTATION]", "experiment": "Inhibition of EGFR L747/T751del mutant (unknown origin) at 1 uM by Ambit Kinomescan binding assay relative to control"}, "[6]": {"target": "Diacylglycerol kinase alpha (Homo sapiens) (UniProt P23743)", "experiment": "Inhibition of DGKA ATP labeling site harbouring in human A-375 cells at 5 uM by KiNativ Profiling analysis relative to control", "type": "cell-based"}, "[7]": {"target": "Dual specificity mitogen-activated protein kinase kinase 1 (Homo sapiens) (UniProt Q02750)", "experiment": "Inhibition of MAP2K1 Lys2 labeling site harbouring IMHRDVKPSNILVNSR in human A-375 cells at 5 uM by KiNativ Profiling analysis relative to control", "type": "cell-based"}, "[8]": {"target": "Serine/threonine-protein kinase N1 (Homo sapiens) (UniProt Q16512)", "experiment": "Inhibition of PKN1 (unknown origin) at 10 uM by Ambit Kinomescan binding assay"}, "[9]": {"target": "Serine/threonine-protein kinase RIO1 (Homo sapiens) (UniProt Q9BRS2)", "experiment": "Inhibition of RIOK1 (unknown origin) at 10 uM by Ambit Kinomescan binding assay"}, "[10]": {"target": "Epidermal growth factor receptor (Homo sapiens) (UniProt P00533)", "experiment": "Inhibition of EGFR ACT labeling site harbouring ITDFGLAKLLGAEEK in human A-375 cells at 5 uM by KiNativ Profiling analysis relative to control", "type": "cell-based"}, "[11]": {"target": "Serine/threonine-protein kinase SMG1 (Homo sapiens) (UniProt Q96Q15)", "sequence (Q96Q15 whole entry)": "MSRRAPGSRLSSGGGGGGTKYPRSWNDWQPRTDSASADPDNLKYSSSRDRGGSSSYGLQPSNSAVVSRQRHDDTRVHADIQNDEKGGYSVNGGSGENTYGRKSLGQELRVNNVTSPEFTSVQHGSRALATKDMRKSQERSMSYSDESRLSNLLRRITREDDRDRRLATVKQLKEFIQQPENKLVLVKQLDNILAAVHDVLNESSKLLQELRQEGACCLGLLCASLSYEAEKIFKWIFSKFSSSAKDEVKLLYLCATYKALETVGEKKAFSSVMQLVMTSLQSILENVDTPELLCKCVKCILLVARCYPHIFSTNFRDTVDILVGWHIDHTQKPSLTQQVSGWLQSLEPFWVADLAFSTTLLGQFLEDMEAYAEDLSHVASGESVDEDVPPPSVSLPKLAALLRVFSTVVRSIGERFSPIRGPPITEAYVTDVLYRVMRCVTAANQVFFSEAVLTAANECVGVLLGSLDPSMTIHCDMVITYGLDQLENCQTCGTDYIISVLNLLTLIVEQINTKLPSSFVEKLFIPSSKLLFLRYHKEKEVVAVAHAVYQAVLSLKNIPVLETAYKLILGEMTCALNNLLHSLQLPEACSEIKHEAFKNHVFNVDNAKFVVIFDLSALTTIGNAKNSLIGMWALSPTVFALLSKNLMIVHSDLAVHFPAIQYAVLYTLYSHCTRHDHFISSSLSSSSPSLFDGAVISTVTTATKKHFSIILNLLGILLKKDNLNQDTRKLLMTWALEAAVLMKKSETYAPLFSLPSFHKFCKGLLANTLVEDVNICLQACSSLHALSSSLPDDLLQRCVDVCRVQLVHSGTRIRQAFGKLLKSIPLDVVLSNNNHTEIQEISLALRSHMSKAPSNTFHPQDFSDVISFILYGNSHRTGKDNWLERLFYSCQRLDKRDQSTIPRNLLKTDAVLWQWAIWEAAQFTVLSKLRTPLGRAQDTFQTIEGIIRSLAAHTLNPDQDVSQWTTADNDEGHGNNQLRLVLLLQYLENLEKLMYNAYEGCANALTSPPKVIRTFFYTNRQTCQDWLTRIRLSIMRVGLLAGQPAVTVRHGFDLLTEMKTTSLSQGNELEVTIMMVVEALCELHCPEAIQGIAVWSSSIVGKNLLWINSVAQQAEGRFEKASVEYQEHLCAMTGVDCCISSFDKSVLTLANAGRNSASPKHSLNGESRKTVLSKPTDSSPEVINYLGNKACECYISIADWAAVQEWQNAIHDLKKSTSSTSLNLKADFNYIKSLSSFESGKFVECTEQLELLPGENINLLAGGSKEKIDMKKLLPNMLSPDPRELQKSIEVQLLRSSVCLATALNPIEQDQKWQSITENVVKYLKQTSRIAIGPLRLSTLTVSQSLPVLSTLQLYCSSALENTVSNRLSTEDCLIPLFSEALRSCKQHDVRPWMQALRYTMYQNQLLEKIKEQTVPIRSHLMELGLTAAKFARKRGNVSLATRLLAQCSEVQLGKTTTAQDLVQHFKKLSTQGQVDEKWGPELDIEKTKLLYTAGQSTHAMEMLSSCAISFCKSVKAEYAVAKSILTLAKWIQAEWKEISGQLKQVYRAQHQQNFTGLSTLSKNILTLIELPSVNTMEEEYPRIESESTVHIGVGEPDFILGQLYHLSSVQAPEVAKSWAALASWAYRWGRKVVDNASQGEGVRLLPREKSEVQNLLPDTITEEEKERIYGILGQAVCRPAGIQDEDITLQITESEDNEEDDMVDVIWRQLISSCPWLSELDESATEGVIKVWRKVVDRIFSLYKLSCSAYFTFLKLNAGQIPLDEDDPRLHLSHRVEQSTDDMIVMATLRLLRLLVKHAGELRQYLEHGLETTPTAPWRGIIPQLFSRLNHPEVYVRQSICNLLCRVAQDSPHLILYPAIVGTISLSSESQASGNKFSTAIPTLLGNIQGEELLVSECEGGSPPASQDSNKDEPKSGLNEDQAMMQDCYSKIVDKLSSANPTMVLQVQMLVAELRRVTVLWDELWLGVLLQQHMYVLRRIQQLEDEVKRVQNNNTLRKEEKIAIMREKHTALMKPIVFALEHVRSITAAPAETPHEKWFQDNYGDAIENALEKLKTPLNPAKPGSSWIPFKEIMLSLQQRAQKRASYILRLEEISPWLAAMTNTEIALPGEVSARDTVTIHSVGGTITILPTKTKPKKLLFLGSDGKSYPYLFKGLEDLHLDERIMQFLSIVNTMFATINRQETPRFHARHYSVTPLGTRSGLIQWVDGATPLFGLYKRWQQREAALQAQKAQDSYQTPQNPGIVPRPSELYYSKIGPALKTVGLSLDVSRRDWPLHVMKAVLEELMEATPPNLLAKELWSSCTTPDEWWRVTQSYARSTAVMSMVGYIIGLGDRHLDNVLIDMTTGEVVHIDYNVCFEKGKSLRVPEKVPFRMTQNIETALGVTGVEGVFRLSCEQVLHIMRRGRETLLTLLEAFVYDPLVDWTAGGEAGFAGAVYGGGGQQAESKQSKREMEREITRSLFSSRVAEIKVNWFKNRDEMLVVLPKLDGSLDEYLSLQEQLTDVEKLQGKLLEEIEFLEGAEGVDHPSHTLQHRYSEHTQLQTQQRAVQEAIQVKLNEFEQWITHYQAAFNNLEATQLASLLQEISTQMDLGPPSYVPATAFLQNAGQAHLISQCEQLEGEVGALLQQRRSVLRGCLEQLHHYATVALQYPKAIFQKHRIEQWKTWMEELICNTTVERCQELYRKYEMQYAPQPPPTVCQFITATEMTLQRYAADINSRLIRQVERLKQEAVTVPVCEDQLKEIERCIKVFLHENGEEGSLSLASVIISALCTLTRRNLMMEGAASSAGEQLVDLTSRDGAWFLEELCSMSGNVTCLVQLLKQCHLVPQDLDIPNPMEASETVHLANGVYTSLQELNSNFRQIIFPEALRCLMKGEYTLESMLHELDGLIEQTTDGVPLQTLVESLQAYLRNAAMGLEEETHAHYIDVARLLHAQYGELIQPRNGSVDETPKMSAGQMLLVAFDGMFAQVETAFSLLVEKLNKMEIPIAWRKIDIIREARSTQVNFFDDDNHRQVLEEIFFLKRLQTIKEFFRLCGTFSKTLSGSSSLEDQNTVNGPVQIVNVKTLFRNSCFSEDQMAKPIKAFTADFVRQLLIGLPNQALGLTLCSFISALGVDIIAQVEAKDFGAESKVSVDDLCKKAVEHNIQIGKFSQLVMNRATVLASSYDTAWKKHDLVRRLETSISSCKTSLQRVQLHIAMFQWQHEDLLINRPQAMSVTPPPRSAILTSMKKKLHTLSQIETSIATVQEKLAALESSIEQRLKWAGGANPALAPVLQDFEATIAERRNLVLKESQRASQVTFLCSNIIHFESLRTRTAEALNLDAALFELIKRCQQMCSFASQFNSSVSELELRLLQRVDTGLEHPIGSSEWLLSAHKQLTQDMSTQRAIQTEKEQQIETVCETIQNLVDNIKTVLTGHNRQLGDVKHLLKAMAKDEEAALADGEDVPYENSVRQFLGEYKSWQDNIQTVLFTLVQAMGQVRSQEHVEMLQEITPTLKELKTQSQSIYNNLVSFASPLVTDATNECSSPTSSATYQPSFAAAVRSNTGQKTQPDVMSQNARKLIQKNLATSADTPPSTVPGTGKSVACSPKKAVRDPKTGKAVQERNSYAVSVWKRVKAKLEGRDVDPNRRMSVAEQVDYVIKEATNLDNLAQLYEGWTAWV", "experiment": "Inhibition of SMG1 ATP labeling site harbouring DTVTIHSVGGTITILPTKTKPK in human A-375 cells at 0.5 uM by KiNativ Profiling analysis relative to control", "type": "cell-based", "how_it_was_run": "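Live A375 melanoma cells treated with compound at 5 or 0.5 μM, then lysed. Lysate kinases were labeled with a lysine-reactive ATP or ADP-biotin probe. Inhibition was read as protection of labeling sites from the probe.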"}, "[12]": {"target": "T1, Inhibitor of nuclear factor kappa-B kinase subunit epsilon (Homo sapiens) (UniProt Q14164)", "T1 sequence (whole entry)": "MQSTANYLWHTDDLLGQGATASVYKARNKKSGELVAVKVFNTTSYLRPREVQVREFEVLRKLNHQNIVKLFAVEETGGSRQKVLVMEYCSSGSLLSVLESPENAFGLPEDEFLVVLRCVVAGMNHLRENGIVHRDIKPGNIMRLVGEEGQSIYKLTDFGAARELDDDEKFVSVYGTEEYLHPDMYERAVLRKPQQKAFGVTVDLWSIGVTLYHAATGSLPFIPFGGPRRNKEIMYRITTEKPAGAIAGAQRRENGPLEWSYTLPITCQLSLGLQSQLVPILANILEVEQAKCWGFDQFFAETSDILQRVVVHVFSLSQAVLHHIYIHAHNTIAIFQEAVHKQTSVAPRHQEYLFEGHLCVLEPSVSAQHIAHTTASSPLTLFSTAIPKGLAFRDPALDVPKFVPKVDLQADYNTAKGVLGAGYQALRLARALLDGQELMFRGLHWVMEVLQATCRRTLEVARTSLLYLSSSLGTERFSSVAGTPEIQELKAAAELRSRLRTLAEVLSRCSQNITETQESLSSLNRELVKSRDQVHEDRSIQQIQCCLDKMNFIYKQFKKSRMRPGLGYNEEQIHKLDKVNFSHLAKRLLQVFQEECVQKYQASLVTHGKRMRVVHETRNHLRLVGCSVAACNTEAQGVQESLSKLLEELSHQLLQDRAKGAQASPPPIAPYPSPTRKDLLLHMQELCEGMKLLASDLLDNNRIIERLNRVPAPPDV", "experiment": "Inhibition of IKKe Lys1 labeling site in human A-375 cells at 0.05 uM by KiNativ Profiling analysis relative to control", "type": "cell-based"}, "[13]": {"target": "Cyclin-dependent kinase 9 (Homo sapiens) (UniProt P50750)", "experiment": "Inhibition of CDK9 K2 labeling site in human Huh-7 cells at 10 uM by KiNativ Profiling analysis relative to control", "type": "cell-based"}, "[14]": {"target": "T2, Myotonin-protein kinase (Homo sapiens) (UniProt Q09013)", "T2 sequence (whole entry)": "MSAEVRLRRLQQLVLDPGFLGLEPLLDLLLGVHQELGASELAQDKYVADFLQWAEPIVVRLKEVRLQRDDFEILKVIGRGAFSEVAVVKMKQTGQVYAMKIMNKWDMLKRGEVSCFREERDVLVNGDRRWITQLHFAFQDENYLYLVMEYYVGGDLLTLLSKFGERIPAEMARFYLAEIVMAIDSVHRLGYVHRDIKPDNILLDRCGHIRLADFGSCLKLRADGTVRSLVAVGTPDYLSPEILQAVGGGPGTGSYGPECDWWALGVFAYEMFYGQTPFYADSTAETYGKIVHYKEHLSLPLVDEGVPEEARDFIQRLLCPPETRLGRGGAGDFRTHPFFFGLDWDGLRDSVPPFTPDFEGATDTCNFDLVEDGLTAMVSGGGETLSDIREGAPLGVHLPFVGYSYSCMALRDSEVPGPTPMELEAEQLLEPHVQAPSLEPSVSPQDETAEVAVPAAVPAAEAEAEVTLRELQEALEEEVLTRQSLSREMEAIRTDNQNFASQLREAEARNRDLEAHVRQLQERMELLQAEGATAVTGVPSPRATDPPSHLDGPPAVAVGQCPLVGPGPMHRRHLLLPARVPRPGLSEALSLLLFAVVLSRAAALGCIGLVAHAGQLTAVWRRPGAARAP", "experiment": "Inhibition of DMPK1 K2 labeling site in human Huh-7 cells at 10 uM by KiNativ Profiling analysis relative to control", "type": "cell-based"}, "[15]": {"target": "Dual specificity mitogen-activated protein kinase kinase; MEK1/2 (Homo sapiens) (UniProt P36507+Q02750)", "experiment": "Inhibition of MAP2K1/2 K2 labeling site in human Huh-7 cells at 10 uM by KiNativ Profiling analysis relative to control", "type": "cell-based"}, "[16]": {"target": "RPS6KA1/RPS6KA2/RPS6KA3 (Homo sapiens) (UniProt P51812+Q15349+Q15418)", "experiment": "Inhibition of RSK1/2/3 Domain 1 K2 labeling site harbouring DLKPENILLDEEGHIK in human Huh-7 cells at 10 uM by KiNativ Profiling analysis relative to control", "type": "cell-based"}}, "note": "The source made the active and inactive calls. The calls are words filed in the database; no cut-off is given here."}
{"smiles": "CNc1cc(Oc2cc(C(=O)Nc3cc(N4CCN(C)CC4)cc(C(F)(F)F)c3)ccc2C)ncn1", "values": [{"measurement": "inhibition", "setting": "[1]", "value": -5.7, "unit": "%"}, {"measurement": "inhibition", "setting": "[2]", "value": 9.5, "unit": "%"}, {"measurement": "inhibition", "setting": "[3]", "value": -8.4, "unit": "%"}, {"measurement": "inhibition", "setting": "[4]", "value": 3.9, "unit": "%"}]}
{"smiles": "CCN1CCN(Cc2ccc(NC(=O)c3ccc(C)c(/C=C/c4cnc5[nH]ccc5c4OC)c3)cc2C(F)(F)F)CC1", "values": [{"measurement": "inhibition", "setting": "[5]", "value": 1.6, "unit": "%"}, {"measurement": "inhibition", "setting": "[6]", "value": -1.8, "unit": "%"}, {"measurement": "inhibition", "setting": "[7]", "value": 34.7, "unit": "%"}]}
{"smiles": "CCN1CCN(Cc2ccc(NC(=O)c3ccc(C)c(Oc4ccnc5[nH]ccc45)c3)cc2C(F)(F)F)CC1", "values": [{"measurement": "inhibition", "setting": "[8]", "value": "inactive"}, {"measurement": "inhibition", "setting": "[9]", "value": "inactive"}, {"measurement": "inhibition", "setting": "[10]", "value": 5.4, "unit": "%"}, {"measurement": "inhibition", "setting": "[11]", "value": -9.1, "unit": "%"}, {"measurement": "inhibition", "setting": "[12]", "value": -3.7, "unit": "%"}, {"measurement": "inhibition", "setting": "[13]", "value": 0.4, "unit": "%"}, {"measurement": "inhibition", "setting": "[14]", "value": 2.8, "unit": "%"}, {"measurement": "inhibition", "setting": "[15]", "value": 14.4, "unit": "%"}, {"measurement": "inhibition", "setting": "[16]", "value": 8.7, "unit": "%"}]}
